This is an account of results in ChEMBL document CHEMBL3414472, “Synthesis, SAR, and series evolution of novel oxadiazole-containing 5-lipoxygenase activating protein inhibitors: discovery of 2-[4-(3-{(r)-1-[4-(2-amino-pyrimidin-5-yl)-phenyl]-1-cyclopropyl-ethyl}-[1,2,4]oxadiazol-5-yl)-pyrazol-1-yl]-N,N-dimethyl-acetamide (BI 665915)” (J Med Chem, 2015).

Where only a bound is given, the exact number is not on record here.

The target of data set [1] is T1, Leukotriene A-4 hydrolase (Homo sapiens) (UniProt P09960).
T1 sequence (whole entry): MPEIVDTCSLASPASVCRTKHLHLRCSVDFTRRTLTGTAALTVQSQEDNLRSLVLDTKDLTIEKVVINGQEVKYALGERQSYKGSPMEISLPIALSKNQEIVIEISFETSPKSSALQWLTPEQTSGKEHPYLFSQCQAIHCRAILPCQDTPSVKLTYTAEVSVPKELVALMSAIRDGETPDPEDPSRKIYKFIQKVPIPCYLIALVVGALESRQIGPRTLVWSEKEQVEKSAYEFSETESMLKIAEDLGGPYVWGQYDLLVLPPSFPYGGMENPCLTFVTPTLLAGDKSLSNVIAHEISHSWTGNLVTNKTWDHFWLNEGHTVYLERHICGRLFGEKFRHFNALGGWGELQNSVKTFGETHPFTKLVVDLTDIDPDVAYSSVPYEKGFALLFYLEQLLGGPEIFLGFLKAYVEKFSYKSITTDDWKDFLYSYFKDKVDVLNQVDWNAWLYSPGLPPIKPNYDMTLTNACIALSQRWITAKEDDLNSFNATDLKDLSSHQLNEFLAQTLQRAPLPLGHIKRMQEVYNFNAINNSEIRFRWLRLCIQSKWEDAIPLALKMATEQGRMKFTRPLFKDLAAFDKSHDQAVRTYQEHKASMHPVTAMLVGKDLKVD
Kind of data set: Inhibition of LTA4 hydrolase (unknown origin) at 10 uM relative to control.

Data set [2] can be described thus: Volume of distribution at steady state in dog at 1 mg/kg, iv and 10 mg/kg, po. Type of data set: ADME, organism-based, Canis lupus familiaris. The note with it: in vivo, read-out: Vdss. The procedure, abridged: (§1)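 iv 1 mg/kg in 70 % PEG; po 10 mg/kg as suspension in 0.5 % methyl cellulose/0.015 % Tween. Blood sampled at 11 timepoints (0, 5, 15, 30 min, 1, 2, 4, 6, 8, 12, 24 h) per dose; mean of n = 3. Clearance expressed as percent of hepatic blood flow.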

Data set [3] deals with T2, Polyunsaturated fatty acid 5-lipoxygenase (Homo sapiens) (UniProt P09917).
T2 sequence (whole entry): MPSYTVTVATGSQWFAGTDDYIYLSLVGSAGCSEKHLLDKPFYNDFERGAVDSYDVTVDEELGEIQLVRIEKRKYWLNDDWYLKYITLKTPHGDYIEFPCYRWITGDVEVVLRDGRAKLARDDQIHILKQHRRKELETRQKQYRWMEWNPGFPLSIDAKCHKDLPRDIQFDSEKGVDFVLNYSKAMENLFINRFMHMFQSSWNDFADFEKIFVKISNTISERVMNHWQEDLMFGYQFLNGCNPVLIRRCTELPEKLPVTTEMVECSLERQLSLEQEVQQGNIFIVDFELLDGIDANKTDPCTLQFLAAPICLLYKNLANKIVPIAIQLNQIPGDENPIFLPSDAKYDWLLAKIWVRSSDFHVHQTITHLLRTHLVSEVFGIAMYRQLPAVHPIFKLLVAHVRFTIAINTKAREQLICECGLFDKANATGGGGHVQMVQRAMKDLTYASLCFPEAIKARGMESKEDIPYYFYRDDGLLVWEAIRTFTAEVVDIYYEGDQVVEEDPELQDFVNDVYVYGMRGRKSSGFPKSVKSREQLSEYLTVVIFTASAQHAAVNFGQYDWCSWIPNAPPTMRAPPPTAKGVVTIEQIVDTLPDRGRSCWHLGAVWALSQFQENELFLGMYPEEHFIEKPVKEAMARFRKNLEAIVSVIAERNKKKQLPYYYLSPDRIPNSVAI
Kind of data set: Inhibition of 5-LO (unknown origin) at 10 uM relative to control.

Data set [4] in a line: Plasma concentration in C57BL/6 mouse at 10 mg/kg, po after 2 hrs. It is filed as ADME, organism-based. More on the design: dose 10 mg/kg, route oral.
A further data set relates to Mus musculus. Kind of data set: In vivo inhibition of FLAP in po dosed C57BL/6 mouse assessed as reduction of LTB4 production in calcimycin-stimulated whole blood after 2 hrs by ELISA. Type of data set: functional, organism-based.
A short description of data set [5]: Plasma concentration in C57BL/6 mouse at 3 mg/kg, po after 2 hrs. Type of data set: ADME, organism-based. More on the design: dose 3 mg/kg, route oral.
Data set [6] in a line: Fraction unbound in human plasma by equilibrium dialysis method. Type of data set: ADME, cell-free. The procedure, abridged:
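Unbound fraction in human plasma determined by equilibrium dialysis, in duplicate.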
On the technique in general: In equilibrium dialysis only unbound substance equilibrates across the membrane.

The target in data set [7] is T3, Arachidonate 5-lipoxygenase-activating protein (Homo sapiens, UniProt P20292).
T3 sequence (P20292 whole entry): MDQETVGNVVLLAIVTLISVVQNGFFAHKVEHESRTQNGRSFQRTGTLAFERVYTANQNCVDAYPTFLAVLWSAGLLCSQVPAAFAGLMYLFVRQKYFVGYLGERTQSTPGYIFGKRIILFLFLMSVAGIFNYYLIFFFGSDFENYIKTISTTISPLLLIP
Kind of data set: Displacement of [125I]-L-691831 from human FLAP expressed in insect SF9 cell membranes after 2 hrs by Topcount analysis. (Displacement assays read how much labelled ligand stays bound in the presence of the test substance.)

The target in the next data set is Cytochrome P450 2C9 (Homo sapiens, UniProt P11712). Kind of data set: Inhibition of CYP2C9 in human liver microsomes using dichlofenac as substrate preincubated for 10 mins followed by NADPH addition measured after 6 mins. It is filed as ADME. The procedure, abridged:
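Human liver microsomes (0.05 mg/mL protein) with cocktail substrates: 4 µM diclofenac (2C9), 3 µM dextromethorphan (2D6), 2.5 µM midazolam (3A4). Compound in 0.1 M potassium phosphate pH 7.4 preincubated 10 min at 37 °C; NADPH added, reaction 6 min at 37 °C.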

Data set [8] can be described thus: Oral bioavailability in cynomolgus monkey at 10 mg/kg. It is filed as ADME, organism-based, Macaca fascicularis. The note with it: in vivo. The procedure, abridged: as §1
Data set [9] is described as follows: Metabolic stability in human liver microsomes at 1 uM preincubated for 10 mins followed by NADPH addition measured over 60 mins by LC/MS analysis relative to hepatic blood flow. Type of data set: ADME. The following applies: read-out: Stability. The procedure, abridged:
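Human liver microsomes (1 mg/mL protein) with test compound at 1 µM, preincubated 10 min at 37 °C before adding NADPH. Remaining compound followed over a 0–60 min time course, as duplicate 8-timepoint curves. The slope of ln(% remaining) against time gives clearance, expressed as percent of hepatic blood flow.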
(In general: Microsomes from liver hold many membrane-bound enzymes, among them those of drug oxidation.)

Sequence of Cytochrome P450 2C9 (P11712 whole entry): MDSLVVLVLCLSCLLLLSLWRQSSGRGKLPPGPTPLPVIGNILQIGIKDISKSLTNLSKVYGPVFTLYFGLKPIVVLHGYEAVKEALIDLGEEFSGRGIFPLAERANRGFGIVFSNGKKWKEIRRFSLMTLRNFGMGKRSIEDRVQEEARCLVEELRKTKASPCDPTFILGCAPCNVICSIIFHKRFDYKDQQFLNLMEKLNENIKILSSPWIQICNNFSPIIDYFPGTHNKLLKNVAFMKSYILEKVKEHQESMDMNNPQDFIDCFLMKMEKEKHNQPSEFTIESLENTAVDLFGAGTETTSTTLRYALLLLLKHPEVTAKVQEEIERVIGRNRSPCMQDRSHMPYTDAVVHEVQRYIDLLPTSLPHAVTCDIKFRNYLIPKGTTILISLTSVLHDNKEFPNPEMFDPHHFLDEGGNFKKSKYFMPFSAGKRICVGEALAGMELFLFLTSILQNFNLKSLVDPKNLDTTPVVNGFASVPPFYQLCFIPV

Take `CN(C)C(=O)Cn1cc(-c2nc([C@@](C)(c3ccc(-c4cnc(N)nc4)cc3)C3CC3)no2)cn1` [BI 665915]: the inhibition in data set [1] is below 50%; in data set [3], below 50%; in the data set with Mus musculus, “Dose-dependent effect”. In data set [2], the Vd is 1.2 L/kg. The concentration at 2 h in [4] was found to be 14.8 µM; in [5], 3.7 µM. In [6], this compound displayed a fraction unbound of 0.047. Besides, the IC50 in data set [7] was 1.7 nM; against Cytochrome P450 2C9, above 30000 nM. For the same compound, in data set [8], the bioavailability came to 45%. The hepatic extraction ratio at 1 h, 1 µM in data set [9] was 0.33.

The inhibition is the drop in the measured response relative to a control, in per cent. As a reminder, the fraction unbound is the share of the substance not bound to proteins or other matrix. As a reminder, the IC50 is the concentration that inhibits the measured activity by half. A word on the bioavailability: it is dose-corrected exposure relative to a reference, in per cent.
